{"source": "ChEMBL document CHEMBL1781959", "about": "“Synthesis and in vitro antitumor activity of substituted quinazoline and quinoxaline derivatives: search for anticancer agent” (Eur J Med Chem, 2011)"}
{"system": "SF-268", "experiment": "Anticancer activity against human SF268 cells assessed as cell growth promotion at 10^-5 M after 48 hrs by SRB assay relative to control", "assay_type": "functional", "units": {"Activity": "%"}}
{"smiles": "O=C(Nc1ccccc1C(=O)Nc1ccc(/C=C/C=C/c2ccccc2)cc1)c1ccccc1", "Activity": 98.17}
{"system": "SNB-19", "experiment": "Anticancer activity against human SNB19 cells assessed as cell growth promotion at 10^-5 M after 48 hrs by SRB assay relative to control", "assay_type": "functional", "units": {"Activity": "%"}}
{"smiles": "O=C(Nc1ccccc1C(=O)Nc1ccc(/C=C/C=C/c2ccccc2)cc1)c1ccccc1", "Activity": 90.58}
{"system": "U-251", "experiment": "Anticancer activity against human U251 cells assessed as cell growth promotion at 10^-5 M after 48 hrs by SRB assay relative to control", "assay_type": "functional", "units": {"Activity": "%"}}
{"smiles": "O=C(Nc1ccccc1C(=O)Nc1ccc(/C=C/C=C/c2ccccc2)cc1)c1ccccc1", "Activity": 95.87}
{"system": "Malme-3M", "experiment": "Anticancer activity against human MALME-3M cells assessed as cell growth promotion at 10^-5 M after 48 hrs by SRB assay relative to control", "assay_type": "functional", "units": {"Activity": "%"}}
{"smiles": "O=C(Nc1ccccc1C(=O)Nc1ccc(/C=C/C=C/c2ccccc2)cc1)c1ccccc1", "Activity": 78.99}
{"system": "CCRF-CEM", "experiment": "Anticancer activity against human CCRF-CEM cells assessed as cell growth promotion at 10^-5 M after 48 hrs by SRB assay relative to control", "assay_type": "functional", "units": {"Activity": "%"}}
{"smiles": "O=C(Nc1ccccc1C(=O)Nc1ccc(/C=C/C=C/c2ccccc2)cc1)c1ccccc1", "Activity": 53.89}
{"system": "M14", "experiment": "Anticancer activity against human M14 cells assessed as cell growth promotion at 10^-5 M after 48 hrs by SRB assay relative to control", "assay_type": "functional", "units": {"Activity": "%"}}
{"smiles": "O=C(Nc1ccccc1C(=O)Nc1ccc(/C=C/C=C/c2ccccc2)cc1)c1ccccc1", "Activity": 83.75}
{"system": "MDA-MB-435", "experiment": "Anticancer activity against human MDA-MB-435 cells assessed as cell growth promotion at 10^-5 M after 48 hrs by SRB assay relative to control", "assay_type": "functional", "units": {"Activity": "%"}}
{"smiles": "O=C(Nc1ccccc1C(=O)Nc1ccc(/C=C/C=C/c2ccccc2)cc1)c1ccccc1", "Activity": 90.52}
{"system": "SK-MEL-5", "experiment": "Anticancer activity against human SK-MEL-5 cells assessed as cell growth promotion at 10^-5 M after 48 hrs by SRB assay relative to control", "assay_type": "functional", "units": {"Activity": "%"}}
{"smiles": "O=C(Nc1ccccc1C(=O)Nc1ccc(/C=C/C=C/c2ccccc2)cc1)c1ccccc1", "Activity": 77.57}
{"system": "UACC-257", "experiment": "Anticancer activity against human UACC257 cells assessed as cell growth promotion at 10^-5 M after 48 hrs by SRB assay relative to control", "assay_type": "functional", "units": {"Activity": "%"}}
{"smiles": "O=C(Nc1ccccc1C(=O)Nc1ccc(/C=C/C=C/c2ccccc2)cc1)c1ccccc1", "Activity": 103}
{"system": "UACC-62", "experiment": "Anticancer activity against human UACC62 cells assessed as cell growth promotion at 10^-5 M after 48 hrs by SRB assay relative to control", "assay_type": "functional", "units": {"Activity": "%"}}
{"smiles": "O=C(Nc1ccccc1C(=O)Nc1ccc(/C=C/C=C/c2ccccc2)cc1)c1ccccc1", "Activity": 84.87}
{"system": "OVCAR-3", "experiment": "Anticancer activity against human OVCAR3 cells assessed as cell growth promotion at 10^-5 M after 48 hrs by SRB assay relative to control", "assay_type": "functional", "units": {"Activity": "%"}}
{"smiles": "O=C(Nc1ccccc1C(=O)Nc1ccc(/C=C/C=C/c2ccccc2)cc1)c1ccccc1", "Activity": 88.79}
{"system": "OVCAR-5", "experiment": "Anticancer activity against human OVCAR5 cells assessed as cell growth promotion at 10^-5 M after 48 hrs by SRB assay relative to control", "assay_type": "functional", "units": {"Activity": "%"}}
{"smiles": "O=C(Nc1ccccc1C(=O)Nc1ccc(/C=C/C=C/c2ccccc2)cc1)c1ccccc1", "Activity": 99.95}
{"system": "NCI/ADR-RES", "experiment": "Anticancer activity against human NCI/ADR-RES cells assessed as cell growth promotion at 10^-5 M after 48 hrs by SRB assay relative to control", "assay_type": "functional", "units": {"Activity": "%"}}
{"smiles": "O=C(Nc1ccccc1C(=O)Nc1ccc(/C=C/C=C/c2ccccc2)cc1)c1ccccc1", "Activity": 112}
{"system": "SK-OV-3", "experiment": "Anticancer activity against human SKOV3 cells assessed as cell growth promotion at 10^-5 M after 48 hrs by SRB assay relative to control", "assay_type": "functional", "units": {"Activity": "%"}}
{"smiles": "O=C(Nc1ccccc1C(=O)Nc1ccc(/C=C/C=C/c2ccccc2)cc1)c1ccccc1", "Activity": 87.56}
{"system": "786-0", "experiment": "Anticancer activity against human 786-0 cells assessed as cell growth promotion at 10^-5 M after 48 hrs by SRB assay relative to control", "assay_type": "functional", "units": {"Activity": "%"}}
{"smiles": "O=C(Nc1ccccc1C(=O)Nc1ccc(/C=C/C=C/c2ccccc2)cc1)c1ccccc1", "Activity": 84.31}
{"system": "CAKI-1", "experiment": "Anticancer activity against human Caki1 cells assessed as cell growth promotion at 10^-5 M after 48 hrs by SRB assay relative to control", "assay_type": "functional", "units": {"Activity": "%"}}
{"smiles": "O=C(Nc1ccccc1C(=O)Nc1ccc(/C=C/C=C/c2ccccc2)cc1)c1ccccc1", "Activity": 83.56}
{"system": "RXF 393", "experiment": "Anticancer activity against human RXF393 cells assessed as cell growth promotion at 10^-5 M after 48 hrs by SRB assay relative to control", "assay_type": "functional", "units": {"Activity": "%"}}
{"smiles": "O=C(Nc1ccccc1C(=O)Nc1ccc(/C=C/C=C/c2ccccc2)cc1)c1ccccc1", "Activity": 98.83}
{"system": "SN12C", "experiment": "Anticancer activity against human SN12C cells assessed as cell growth promotion at 10^-5 M after 48 hrs by SRB assay relative to control", "assay_type": "functional", "units": {"Activity": "%"}}
{"smiles": "O=C(Nc1ccccc1C(=O)Nc1ccc(/C=C/C=C/c2ccccc2)cc1)c1ccccc1", "Activity": 87.79}
{"system": "UO-31", "experiment": "Anticancer activity against human UO31 cells assessed as cell growth promotion at 10^-5 M after 48 hrs by SRB assay relative to control", "assay_type": "functional", "units": {"Activity": "%"}}
{"smiles": "O=C(Nc1ccccc1C(=O)Nc1ccc(/C=C/C=C/c2ccccc2)cc1)c1ccccc1", "Activity": 49.85}
{"system": "HL-60(TB)", "experiment": "Anticancer activity against human HL-60(TB) cells assessed as cell growth promotion at 10^-5 M after 48 hrs by SRB assay relative to control", "assay_type": "functional", "summary_of_the_method": "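NCI-60 single-dose screen: compound at 10^-5 M, 48 h at 37 °C, 5% CO2; cells grown in RPMI 1640 with 5% FBS and 2 mM L-glutamine, pre-incubated 24 h before dosing. Adherent cells fixed with cold TCA; endpoint is sulforhodamine B protein staining. Percent growth of treated cells is reported relative to untreated control.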", "units": {"Activity": "%"}}
{"smiles": "O=C(Nc1ccccc1C(=O)Nc1ccc(/C=C/C=C/c2ccccc2)cc1)c1ccccc1", "Activity": 92.43}
{"system": "K562", "experiment": "Anticancer activity against human K562 cells assessed as cell growth promotion at 10^-5 M after 48 hrs by SRB assay relative to control", "assay_type": "functional", "units": {"Activity": "%"}}
{"smiles": "O=C(Nc1ccccc1C(=O)Nc1ccc(/C=C/C=C/c2ccccc2)cc1)c1ccccc1", "Activity": 62.47}
{"system": "MOLT-4", "experiment": "Anticancer activity against human MOLT4 cells assessed as cell growth promotion at 10^-5 M after 48 hrs by SRB assay relative to control", "assay_type": "functional", "units": {"Activity": "%"}}
{"smiles": "O=C(Nc1ccccc1C(=O)Nc1ccc(/C=C/C=C/c2ccccc2)cc1)c1ccccc1", "Activity": 77.32}
{"system": "MDA-MB-231", "experiment": "Anticancer activity against human MDA-MB-231 cells assessed as cell growth promotion at 10^-5 M after 48 hrs by SRB assay relative to control", "assay_type": "functional", "units": {"Activity": "%"}}
{"smiles": "O=C(Nc1ccccc1C(=O)Nc1ccc(/C=C/C=C/c2ccccc2)cc1)c1ccccc1", "Activity": 87.48}
{"system": "not listed separately", "experiment": "Anticancer activity against human Hs 578T cells assessed as cell growth promotion at 10^-5 M after 48 hrs by SRB assay relative to control", "assay_type": "functional", "units": {"Activity": "%"}}
{"smiles": "O=C(Nc1ccccc1C(=O)Nc1ccc(/C=C/C=C/c2ccccc2)cc1)c1ccccc1", "Activity": 80.44}
{"system": "T47D", "experiment": "Anticancer activity against human T47D cells assessed as cell growth promotion at 10^-5 M after 48 hrs by SRB assay relative to control", "assay_type": "functional", "units": {"Activity": "%"}}
{"smiles": "O=C(Nc1ccccc1C(=O)Nc1ccc(/C=C/C=C/c2ccccc2)cc1)c1ccccc1", "Activity": 86.44}
{"system": "not listed separately", "experiment": "Anticancer activity against human […] cells assessed as cell growth promotion at 10^-5 M after 48 hrs by SRB assay relative to control", "assay_type": "functional", "units": {"Activity": "%"}}
{"smiles": "O=C(Nc1ccccc1C(=O)Nc1ccc(/C=C/C=C/c2ccccc2)cc1)c1ccccc1", "Activity": 63.43}
{"system": "SR", "experiment": "Anticancer activity against human SR cells assessed as cell growth promotion at 10^-5 M after 48 hrs by SRB assay relative to control", "assay_type": "functional", "units": {"Activity": "%"}}
{"smiles": "O=C(Nc1ccccc1C(=O)Nc1ccc(/C=C/C=C/c2ccccc2)cc1)c1ccccc1", "Activity": 70.89}
{"system": "EKVX", "experiment": "Anticancer activity against human EKVX cells assessed as cell growth promotion at 10^-5 M after 48 hrs by SRB assay relative to control", "assay_type": "functional", "units": {"Activity": "%"}}
{"smiles": "O=C(Nc1ccccc1C(=O)Nc1ccc(/C=C/C=C/c2ccccc2)cc1)c1ccccc1", "Activity": 87.7}
{"system": "HOP-62", "experiment": "Anticancer activity against human HOP62 cells assessed as cell growth promotion at 10^-5 M after 48 hrs by SRB assay relative to control", "assay_type": "functional", "units": {"Activity": "%"}}
{"smiles": "O=C(Nc1ccccc1C(=O)Nc1ccc(/C=C/C=C/c2ccccc2)cc1)c1ccccc1", "Activity": 93.96}
{"system": "NCI-H23", "experiment": "Anticancer activity against human NCI-H23 cells assessed as cell growth promotion at 10^-5 M after 48 hrs by SRB assay relative to control", "assay_type": "functional", "units": {"Activity": "%"}}
{"smiles": "O=C(Nc1ccccc1C(=O)Nc1ccc(/C=C/C=C/c2ccccc2)cc1)c1ccccc1", "Activity": 91.39}
{"system": "NCI-H322M", "experiment": "Anticancer activity against human NCI-H322M cells assessed as cell growth promotion at 10^-5 M after 48 hrs by SRB assay relative to control", "assay_type": "functional", "units": {"Activity": "%"}}
{"smiles": "O=C(Nc1ccccc1C(=O)Nc1ccc(/C=C/C=C/c2ccccc2)cc1)c1ccccc1", "Activity": 81.13}
{"system": "NCI-H460", "experiment": "Anticancer activity against human NCI-H460 cells assessed as cell growth promotion at 10^-5 M after 48 hrs by SRB assay relative to control", "assay_type": "functional", "units": {"Activity": "%"}}
{"smiles": "O=C(Nc1ccccc1C(=O)Nc1ccc(/C=C/C=C/c2ccccc2)cc1)c1ccccc1", "Activity": 94.36}
{"system": "HCT-116", "experiment": "Anticancer activity against human HCT116 cells assessed as cell growth promotion at 10^-5 M after 48 hrs by SRB assay relative to control", "assay_type": "functional", "units": {"Activity": "%"}}
{"smiles": "O=C(Nc1ccccc1C(=O)Nc1ccc(/C=C/C=C/c2ccccc2)cc1)c1ccccc1", "Activity": 84.74}
{"system": "HCT-15", "experiment": "Anticancer activity against human HCT15 cells assessed as cell growth promotion at 10^-5 M after 48 hrs by SRB assay relative to control", "assay_type": "functional", "units": {"Activity": "%"}}
{"smiles": "O=C(Nc1ccccc1C(=O)Nc1ccc(/C=C/C=C/c2ccccc2)cc1)c1ccccc1", "Activity": 73.53}
{"system": "HT-29", "experiment": "Anticancer activity against human HT-29 cells assessed as cell growth promotion at 10^-5 M after 48 hrs by SRB assay relative to control", "assay_type": "functional", "units": {"Activity": "%"}}
{"smiles": "O=C(Nc1ccccc1C(=O)Nc1ccc(/C=C/C=C/c2ccccc2)cc1)c1ccccc1", "Activity": 111}
{"system": "KM12", "experiment": "Anticancer activity against human KM12 cells assessed as cell growth promotion at 10^-5 M after 48 hrs by SRB assay relative to control", "assay_type": "functional", "units": {"Activity": "%"}}
{"smiles": "O=C(Nc1ccccc1C(=O)Nc1ccc(/C=C/C=C/c2ccccc2)cc1)c1ccccc1", "Activity": 93.79}
{"system": "SW-620", "experiment": "Anticancer activity against human SW620 cells assessed as cell growth promotion at 10^-5 M after 48 hrs by SRB assay relative to control", "assay_type": "functional", "units": {"Activity": "%"}}
{"smiles": "O=C(Nc1ccccc1C(=O)Nc1ccc(/C=C/C=C/c2ccccc2)cc1)c1ccccc1", "Activity": 107}
